According to ChEMBL document CHEMBL4513216, “Probing the Open Global Health Chemical Diversity Library for Multistage-Active Starting Points for Next-Generation Antimalarials” (ACS Infect Dis, 2020):

Assay: Toxicity liver stage against HepG2, at 10uM
Assay type: cell-based
Design: test concentration 10 uM, cell line HepG2-A16-CD81EGFP
Conditions: human, HepG2-A16-CD81EGFP cells; read-out: INHIBITION
How it was run: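 Uninfected HepG2-A16-CD81EGFP cells, 3 × 10^3 per well, 1536-well, plated on prespotted compound at 10 μM final, parasite-free screening media added to match infected plates; puromycin 10 μM positive, DMSO 0.5% negative; run in parallel with 48 h PbLuc assay at 37 °C, 5% CO2; viability by CellTiter-Glo luminescence, normalized to controls.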

Row | Structure (SMILES) | cytotoxicity at 10 µM [%]
1 | O=C(c1cnccn1)N1C[C@@H]2OCC(=O)N(CC3CCCCC3)[C@@H]2C1 | -4.97
2 | COc1cc2c(cc1OC)C(=O)C(Sc1nnnn1C)C2 (stereo not given) | -13.7
3 | COCCSc1ccc(-n2ccnc2)nn1 | 6.11
4 | COCCNC(=O)NCc1cc(-c2ccncc2)n(C2CCCC2)n1 | -8.71
5 | O=C(Cc1ccc(F)cc1)NCCc1ccoc1 | -10.5
6 | COC(=O)c1ccc(S(=O)(=O)N2CCC(Oc3cccnn3)CC2)cc1 | -4.83
7 | O=C(NCc1cccs1)NCC1(O)CCc2ccccc2C1 (stereo not given) | -13.8
8 | CC(C)n1nc(CNc2ncccn2)c2c1CN(S(C)(=O)=O)CC2 | -138
9 | CCS(=O)(=O)N1Cc2c(Cn3ccnc3)nn(C)c2C1 | -2.85
10 | CC(C)N1c2sc(-c3ccsc3)nc2CC1C(=O)NC1CC1 (stereo not given) | 8.67
11 | CS(=O)(=O)N1CCOCC12CCN(c1nncs1)CC2 | 6.74
12 | CN(C)c1ncnc2c1CCN(c1cc(C(F)(F)F)ncn1)CC2 | 9.55
13 | Cc1noc(C2CCCCN2C(=O)NCc2ccco2)n1 (stereo not given) | 0.986
14 | Cc1ccnc(OCC(=O)N2CCC(C(N)=O)CC2)n1 | -17.7
15 | CC1CCN(C(=O)c2cc(NC(=O)c3ccccc3)n(C)n2)CC1 | 5.17
16 | Cn1nc(C(=O)N2CCCCCC2)cc1NC(=O)c1ccccc1 | -0.942
17 | Cc1ncc2c(n1)CCCC2NC(=O)c1cnn(Cc2ccccc2)c1 (stereo not given) | -4.49
18 | Cc1nc2cc(-c3nccn3C)nn2c(N2CCCC2)c1C | 4.53
19 | Cc1cc(C)nc(C2CCN(C(=O)CO)CC2)n1 | 2.53
20 | O=S(=O)(N1CCCC1)N1CC(c2ccnc(Nc3ccccn3)n2)C1 | 11.8
21 | COCCN1CCC1c1cc(N)nc(C)n1 (stereo not given) | 7.75
22 | CN1CCCC1c1cncc(C(=O)NCCN2CCCCC2)n1 (stereo not given) | 0.388

Row | Structure (SMILES) | cytotoxicity at 10 µM [%]
23 | CC(C)c1nnc(CCC(=O)N2CCCC(c3cnccn3)C2)o1 (stereo not given) | 1.88
24 | CC(=O)N1CCC(Cc2cnc(Nc3cc(C)on3)cn2)CC1 | 3.48
25 | O=C(C1CC1)N1CCC(O)(CN2CCN(c3ccccc3)CC2)C1 (stereo not given) | -3.3
26 | CN(C)CCN(C)C(=O)Cn1cccc2cc(-c3ccc(F)cc3)nc1-2 | -24.4
27 | COc1ccc(F)cc1-c1ccccc1CC1(C(=O)O)CCOCC1 | 5.57
28 | Cc1nc(C)n(CC2CCCN(c3ccnc(-c4ccccc4)n3)C2)n1 (stereo not given) | 39.4
29 | CC(C)(C)n1cc(C#N)cc1NC(=O)CCNC(=O)c1ccco1 | 1.95
30 | CCCn1cnc(S(=O)(=O)Nc2cccnc2-n2cccn2)c1 | 15.4
31 | Cc1cnn(CC2CN(CC(=O)Nc3c(C)nn(C)c3C)CCO2)c1 (stereo not given) | 1.08
32 | CCOC(C)c1nccn1Cc1cc(C)on1 (stereo not given) | 8.41
33 | CN(Cc1ccsc1)C(=O)c1nc(N2CCCCC2)ncc1Cl | -27.4
34 | Cn1cnnc1C1CCN(c2nc3ccccc3o2)CC1 | 14.1
35 | CCC(CNC(=O)COC)Oc1cccc(F)c1 (stereo not given) | -44.6
36 | CN(Cc1ncnn1C)C(=O)CCn1ccc2ccccc21 | 1.16
37 | Cc1cc(NC(=O)CNC(C)(C)c2nc(C)c(C)s2)no1 | 13.3
38 | CS(=O)(=O)Nc1cccc(CNC(=O)CCNC(=O)c2cccs2)c1 | 0.466
39 | COc1cccc(NC(=O)CCCc2nc(C(C)C)no2)c1 | 6.39
40 | Cc1cc(C(=O)N(CC2CCCO2)c2ccncc2)c(C)o1 (stereo not given) | -8.97
41 | COc1ncccc1CNCc1c(C(C)C)nn(C)c1OC | -1.68
42 | O=C(NCc1nnc2n1CCCCC2)N(Cc1ccncc1)C1CC1 | 9.66
43 | CC(C#N)CSc1ccccc1NCC(=O)Nc1ccccc1 (stereo not given) | 6.24
44 | CC1CCN(CCNC(=O)C2CCN(C(=O)NC(C)C)CC2)CC1 | 8.21

Row | Structure (SMILES) | cytotoxicity at 10 µM [%]
45 | Cc1ccc(C(=O)NCC(O)c2ccc(F)c(F)c2)c(=O)[nH]1 (stereo not given) | -3.09
46 | Cc1n[nH]c(C2CN(C(=O)c3coc(Br)c3)CCO2)n1 (stereo not given) | -11.3
47 | CCn1cnnc1C1CCN(C(=O)c2ccc3ccccc3n2)CC1 | 6.13
48 | O=C(NCC1CC1)C1CSCN1S(=O)(=O)c1ccccc1F (stereo not given) | 5.02
49 | CC1(C)CN(CC(F)(F)F)CCN1CC(=O)NC1CCCC1 | 10.4
50 | O=C(CNc1ccc(F)cc1OCC(F)(F)F)NCC(F)(F)F | 3.87
51 | CCc1nc(CC(=O)N2CCC(C(=O)N(CC)CC)CC2)cs1 | -1.42
52 | Cc1cc(C(=O)CN2CCN(c3ncccn3)CC2)c(C)n1C(C)C | 9.71
53 | CC(=O)NC(C)C(=O)Nc1ccc(OCc2cccc(F)c2)cc1C (stereo not given) | 0.305
54 | O=C(COCC(F)(F)F)NC1CCCc2cc(OC(F)F)ccc21 (stereo not given) | -5.36
55 | COc1cc(Cl)c(C)cc1NC(=O)CNc1ccn(CC(N)=O)n1 | 9.8
56 | CC(C)C(NC(=O)c1ccccc1F)C(=O)Nc1cnn(C)c1 (stereo not given) | -7.58
57 | Cc1ccc(CN2CCO[C@@H]3[C@@H](OCc4cccnc4)CC[C@@H]32)o1 | 8.37
58 | O=c1ccc2c(n1CC1CC1)CCN(c1ncccn1)CC2 | 7.17
59 | CN1CCC2(CC1)CN(C(=O)c1cccnc1)c1ccc(Cl)cc12 | -109
60 | COC[C@@H]1CC[C@H]2[C@H](CCN2S(=O)(=O)c2ccc(F)cc2)O1 | -2.76
61 | CCn1cc(CN2CCCn3nc(CNS(C)(=O)=O)cc3C2)c(C)n1 | 4.06
62 | Cc1cc(C)n(CCN(C)Cc2c[nH]nc2-c2ccc3c(c2)OCO3)n1 | 0.562
63 | Cc1nc2c(c(N3CCC(O)(Cn4ccnc4)CC3)n1)CCNCC2 | 1.37
64 | O=C(O)CC[C@@H]1CN(c2ncnc3[nH]ccc23)CC[C@@H]1N1CCOCC1 | -15.8
65 | O=C(c1ncoc1C1CC1)N1CCN(CCOc2ccccc2)CC1 | -6.93
66 | COc1ccc(-c2noc(Cn3cnc(C)c3)n2)c(OC)c1OC | -13.2

Row | Structure (SMILES) | cytotoxicity at 10 µM [%]
67 | COc1ccc(C(=O)NC2CC2)c(OC2CCN(CC3CC3)CC2)c1 | -1.47
68 | NC(=O)c1cc2c(nc1-c1ccc3c(c1)OCCO3)CCC2 | -1.88
69 | CC(N)C(=O)N1CCC(Oc2cccc(C(F)(F)F)c2)CC1 (stereo not given) | -8.54
70 | CC(C)(C(=O)NCC1CCN(Cc2ncc[nH]2)C1)c1ccccc1 (stereo not given) | 2.15
71 | CNC(=O)CCCNc1cc(C)nc2cc(C)nn12 | -5.97
72 | Cc1ccc(OCC2CCCN(c3cc(C(N)=O)ccn3)C2)cc1 (stereo not given) | 11.1
73 | O=C1NCCCc2[nH]c(Cc3cccc(F)c3)nc21 | -3.47
74 | CCCc1nnc(N2CCN(C3CCCC3)CC2)o1 | -13.8
75 | CCc1ocnc1C(=O)N1CCN(c2ccc3ccccc3c2)CC1 | 2.99
76 | CCc1cn[nH]c1C1CCN(c2cc(C)c3cc(OC)ccc3n2)CC1 | 1.93
77 | O=C(NCc1cn2cccnc2n1)C1CC(=O)N(Cc2cccnc2)C1 (stereo not given) | -3.23
78 | CSCCC(=O)N(C/C=C/c1ccccc1)CCO | -4.47
79 | CCN(CC)Cc1cc(C(=O)N2CCCC(O)(CO)C2)c(C)o1 (stereo not given) | 7.87
80 | O=C(c1cc[nH]n1)N1CCc2ccc(S(=O)(=O)N3CCOCC3)cc2C1 | 5.18
81 | CC(C)(O)CCc1ccc(C(=O)N2CCN(CC3CCCC3)CC2)cc1 | 12.4
82 | CCc1cc(C(=O)N2CC[C@@H](c3ccc4c(c3)OCO4)[C@H](O)C2)ccn1 | 1.48
83 | Cc1n[nH]c(C)c1NC(=O)CN1CCCC1c1noc(C2CC2)n1 (stereo not given) | 2.94
84 | Cc1cc(CN2CCN(c3ccc4nncn4n3)CC2)no1 | -4.6
85 | Cc1ccc(CN(C)C(=O)c2ccc(NC3CC3)nc2)o1 | -5.57
86 | Cc1nc(C(C)C)sc1C(=O)NCCNc1ncccn1 | -2.02
87 | CC(C)n1nc2c(cc1=O)CN(Cc1nc3ccccc3o1)CC2 | -2.19
88 | COCCN1CCC(CNC(=O)C2(c3cc(C)cc(C)c3)CC2)CC1 | -7.94

Row | Structure (SMILES) | cytotoxicity at 10 µM [%]
89 | Cn1cc(-c2nc(CN3CCOC(Cn4cncn4)C3)cs2)cn1 (stereo not given) | -1.41
90 | c1coc(-c2noc(CN3CCc4cncnc4C3)n2)c1 | -9.39
91 | Cc1nc(C2CCCN2CCS(C)(=O)=O)no1 (stereo not given) | -5.07
92 | c1nc(N2CCOCC2)ncc1-c1cncn1CCCN1CCCCC1 | -7.08
93 | Fc1ccccc1CNc1ccnc(C2CCNCC2)c1 | 8.88
94 | Cc1nc(N)c2ccc(C3CCCN3)nc2n1 (stereo not given) | 3.67
95 | CC(=O)N1CCOCC2(CN(Cc3ccc(C)o3)CCO2)C1 (stereo not given) | 6.41
96 | Cc1cc(CN2C[C@H](N3CCOCC3)[C@@H]3OCCC[C@@H]32)oc1C | -139
97 | O=C([C@H]1CN(Cc2cccnc2)C[C@H]2OCC[C@@H]12)N1CCCO1 | 8.98
98 | CN1CCC2(C=C(C(=O)N3CCCC3)c3ccccc32)CC1 | 1.97
99 | O=C(Cc1cccnc1)N1CCC2(CCN(CC3CCCCC3)C2)CC1 | -1.28
100 | CN(C)CCN1CCOCC2(C1)CN(Cc1ccco1)CCO2 (stereo not given) | -111
101 | CN1CCC2(CCN(CC3CCOCC3)CC2)C1=O | 6.77
102 | c1cncc(-c2ccc3c(c2)CCC32CCN(Cc3ccco3)CC2)c1 | 17.1
103 | COc1cc(N2CCC[C@]3(C(=O)O)CN(C(C)C)C[C@@H]3C2)ncn1 | 4.14
104 | C[C@@H]1CN(C2CCOC2)C[C@]12CCN(c1cccnc1)C2=O (stereo not given in full) | 7.49
105 | COCC(=O)N1C[C@@H](OCc2cccnc2)[C@H]2OCCC[C@@H]21 | 2.53
106 | C[C@@H]1C(=O)NC[C@H]2CN(CCc3ccccc3)C[C@H]21 | 5.45
107 | O=S(=O)(C1CC1)N1CCC2(CC1)CC(Oc1cccnc1)CO2 (stereo not given) | -2.27
108 | CN(C)C(=O)N1C[C@H]2CC[C@@H](C1)N(C(=O)c1cccc(N(C)C)c1)C2 | 0.502
109 | N#CC1(C(=O)N2C[C@@H]3CC[C@H]2CN(Cc2ccncc2)C3)CCOCC1 | -11.9
110 | COCCN1C[C@@H]2CC[C@H]1CN(C(=O)CCn1cc(Cl)cn1)C2 | 7.62
